Molecules are shown by their SMILES. Active and inactive are the calls of the source. The rule behind the calls is not given here.

Inhibition data for three molecules are collected here from ChEMBL document CHEMBL4261499, “Chiral disubstituted piperidinyl ureas: a class of dual diacylglycerol lipase-α and ABHD6 inhibitors” (Medchemcomm, 2017).

In assay [1] the target is 1-acylglycerol-3-phosphate O-acyltransferase ABHD5 (Mus musculus) (UniProt Q9DBL9). Description: Inhibition of MB064 labelling of ABHD5 in mouse brain homogenates at 10 uM pretreated for 30 mins followed by MB064 addition and measured after 20 mins by activity based protein profiling assay. It is filed as tissue-based. A digest of the protocol:
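Mouse brain membrane proteome preincubated 30 min with inhibitor (10 μM), then labelled with MB064 probe (0.25 μM, 20 min). Readout by gel-based competitive ABPP. Band intensities corrected for protein loading per lane from Coomassie staining. Means ± SEM, n = 3.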

Assay [2] concerns the target T1, Monoglyceride lipase (Mus musculus) (UniProt O35678).
T1 sequence (whole entry): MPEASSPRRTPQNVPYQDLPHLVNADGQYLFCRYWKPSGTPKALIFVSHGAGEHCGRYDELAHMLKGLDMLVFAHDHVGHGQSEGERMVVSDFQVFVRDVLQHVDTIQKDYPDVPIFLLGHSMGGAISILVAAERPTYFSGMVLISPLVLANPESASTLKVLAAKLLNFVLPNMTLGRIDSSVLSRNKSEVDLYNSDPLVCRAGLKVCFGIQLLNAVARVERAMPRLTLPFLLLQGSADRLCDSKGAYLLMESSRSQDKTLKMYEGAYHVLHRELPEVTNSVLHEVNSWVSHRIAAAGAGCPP
Description: Inhibition of FP-TAMRA labelling of MAGL in mouse brain homogenates at 10 uM pretreated for 30 mins followed by FP-TAMRA addition and measured after 20 mins by activity based protein profiling assay. It is filed as tissue-based. A digest of the protocol:
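Mouse brain membrane proteome (2 mg mL-1) preincubated 30 min at r.t. with inhibitor (10 μM) or DMSO vehicle, then labelled with TAMRA-FP, 500 nM final, 20 min at r.t. Reaction quenched with Laemmli sample buffer. Readout by gel-based competitive ABPP with Coomassie staining as loading control.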

Sequence of 1-acylglycerol-3-phosphate O-acyltransferase ABHD5 (Mus musculus) (Q9DBL9 whole entry, looked up): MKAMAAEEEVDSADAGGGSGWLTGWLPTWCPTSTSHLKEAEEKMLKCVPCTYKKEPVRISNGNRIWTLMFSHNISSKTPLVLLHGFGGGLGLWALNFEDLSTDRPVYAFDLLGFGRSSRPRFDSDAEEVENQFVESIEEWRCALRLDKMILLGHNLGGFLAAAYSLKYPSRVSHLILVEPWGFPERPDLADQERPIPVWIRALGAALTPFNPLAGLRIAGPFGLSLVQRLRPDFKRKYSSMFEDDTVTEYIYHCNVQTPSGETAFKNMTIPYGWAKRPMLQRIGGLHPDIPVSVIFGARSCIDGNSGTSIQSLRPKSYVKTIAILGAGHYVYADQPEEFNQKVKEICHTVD

Consider `O=C(N1CCC=C[C@@H]1COCc1ccccc1)n1cc(-c2ccc([N+](=O)[O-])cc2)nn1`, for which the inhibition entry in assay [1] and in assay [2] was “Active” throughout.
Take `O=C(N1CCC=C[C@@H]1COCc1ccccc1)n1cc(-c2ccccc2)nn1`: the inhibition entry in assay [1] and in assay [2] was “Active” in each case.
As to `O=C(N1C[C@@H](O)C=C[C@@H]1COCc1ccccc1)n1cc(-c2ccc(-c3ccccc3)cc2)nn1`, the inhibition entry in assay [1] and in assay [2] was “Active” throughout.
